From ChEMBL document CHEMBL1932969, “Acyl derivatives of boswellic acids as inhibitors of NF-κB and STATs” (Bioorg Med Chem Lett, 2012) come the findings set out here.

Activity calls are given as the source filed them. The rule behind the calls is not given here.

In one assay the test system is HT-29. The assay is described as follows: Anticancer activity against human HT-29 cells assessed as growth inhibition at 50 uM after 48 hrs by SRB assay. In kind it is functional. The following applies: HT-29, 48 h, read-out: GI. An outline of the steps:
(§1)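 Cells exposed to test compounds at 50 µM for 48 h. Read-out is percent growth inhibition, with SEM given. 5-Fluorouracil and adriamycin serve as reference agents.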

The test system of a further assay is COLO 205. Kind of assay: Anticancer activity against human COLO205 cells assessed as growth inhibition at 50 uM after 48 hrs by SRB assay. The following applies: COLO 205, 48 h, read-out: GI. It counts as functional. In a few lines: as §1
Assay [1] concerns HL-60. The assay is described as follows: Induction of necrosis in p53-deficient human HL60 cells at 50 uM after 6 hrs by FITC-conjugated annexinV/PI-based flow cytometric analysis. In kind it is functional, cell-based. In a few lines:
(§2)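 HL-60 cells incubated with each analog at 50 µM for 6 h, stained with annexin V-FITC/propidium iodide and analysed by flow cytometry. Lower right quadrant is apoptotic, upper right post-apoptotic, upper left necrotic. Three experiments, with representative dot plots shown.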

The subject of another assay is HEp-2. The assay is described as follows: Anticancer activity against human Hep2 cells assessed as growth inhibition at 50 uM after 48 hrs by SRB assay. In kind it is functional. The following applies: HEp-2, 48 h, read-out: GI. An outline of the steps: as §1
On the technique in general: The SRB assay estimates cell density from bound dye.

Assay [2] has as its system HL-60. Kind of assay: Anticancer activity against human HL60 cells after 48 hrs by MTT assay. It counts as functional, cell-based. The following applies: HL-60, 48 h. In a few lines: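 Cell proliferation measured by MTT. Cells are incubated with each analog for 48 h at the indicated concentrations, then MTT reduction is read as an index of viability. OD of the untreated control is taken as 100% viability, and IC50 is derived from this.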
A general note: Tetrazolium dyes change colour on reduction, which living cells bring about.

For a further assay, the system named is PC-3. The assay is described as follows: Anticancer activity against human PC3 cells assessed as growth inhibition at 50 uM after 48 hrs by SRB assay. In kind it is functional. The note with it: PC-3, 48 h, read-out: GI. An outline of the steps:
as §1

In assay [3] the test system is HL-60. The assay is described as follows: Induction of apoptosis in p53-deficient human HL60 cells assessed as DNA fragmentation at 50 uM after 6 hrs by agarose gel electrophoresis. In kind it is functional, cell-based. In a few lines: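 2 × 10⁶ HL-60 cells treated with derivatives at 50 µM for 6 h, then scored for an apoptotic DNA ladder of 180–200 bp fragments or multiples. The positive control is 4 µM camptothecin for 6 h.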

The subject of assay [4] is HL-60. The assay is described as follows: Induction of apoptosis in p53-deficient human HL60 cells assessed as apoptotic cells at 50 uM after 6 hrs by FITC-conjugated annexinV/PI-based flow cytometric analysis (reference value: 5 %). It counts as functional. An outline of the steps:
as §2

Assay [5] concerns HL-60. Kind of assay: Induction of autophagy in p53-deficient human HL60 cells at 50 uM after 6 hrs by acridine orange staining. It counts as functional, cell-based. In a few lines:
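Autophagy scored by flow cytometry of HL-60 cells stained with acridine orange after 6 h exposure.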

Assay [6] concerns HL-60. The assay is described as follows: Induction of apoptosis in p53-deficient human HL60 cells assessed as post-apoptotic cells at 50 uM after 6 hrs by FITC-conjugated annexinV/PI-based flow cytometric analysis (reference value: 1 %). In kind it is functional. In a few lines:
as §2

The subject of the next assay is SW-620. The assay is described as follows: Anticancer activity against human SW620 cells assessed as growth inhibition at 50 uM after 48 hrs by SRB assay. It counts as functional. The following applies: SW-620, 48 h, read-out: GI. An outline of the steps: as §1
The test system of another assay is DU-145. Kind of assay: Anticancer activity against human DU145 cells assessed as growth inhibition at 50 uM after 48 hrs by SRB assay. In kind it is functional. The note with it: DU-145, 48 h, read-out: GI. In a few lines:
as §1

For `CCC(=O)O[C@@H]1CC[C@@]2(C)[C@@H](CC[C@]3(C)[C@@H]2CC=C2[C@@H]4[C@@H](C)[C@H](C)CC[C@]4(C)CC[C@]23C)[C@@]1(C)C(=O)O`, the inhibition of growth at 50 µM in the assay on HT-29 is 93%; with COLO 205, 84%; in the assay with HEp-2, 86%; in the assay with PC-3 it was 93%; with SW-620 it was 94%; in the assay with DU-145, 91%. The result in the assay with HL-60 [1] and in the assay on HL-60 [5] was inactive. In addition, in the assay with HL-60 [2], the midpoint of inhibition, the IC50, lay at 13 µM. For the same molecule, the outcome in the assay on HL-60 [3] was Active. Moreover, the figures for the Activity in the assay on HL-60 [4] and with HL-60 [6] were 23% and 24%, respectively.
Take `CCCC(=O)O[C@@H]1CC[C@@]2(C)[C@@H](CC[C@]3(C)[C@@H]2CC=C2[C@@H]4[C@@H](C)[C@H](C)CC[C@]4(C)CC[C@]23C)[C@@]1(C)C(=O)O`: the inhibition of growth at 50 µM with HT-29 stood at 95%; with COLO 205 it was 88%; in the assay with HEp-2, 94%; in the assay on PC-3, 77%; in the assay with SW-620 it was 93%; with DU-145, 89%. Besides, the outcome with HL-60 [1] and with HL-60 [5] was inactive. For the same molecule, in the assay with HL-60 [2], half-maximal inhibition (IC50) required 14 µM. Moreover, the outcome in the assay with HL-60 [3] was Active. In addition, the Activity in the assay on HL-60 [4] was 31%; in the assay with HL-60 [6], 13%.
In the case of `CCC(=O)O[C@H]1CC[C@@]2(C)[C@@H](CC[C@]3(C)[C@@H]2CC=C2[C@@H]4[C@@H](C)[C@H](C)CC[C@]4(C)CC[C@]23C)[C@@]1(C)C(=O)O`, the inhibition of growth at 50 µM was found to be 92% in the assay on HT-29; 86% with COLO 205; 87% with HEp-2; 95% in the assay on PC-3; 89% in the assay on SW-620; 88% in the assay on DU-145. Moreover, the outcome with HL-60 [1] and with HL-60 [5] was inactive. In addition, the IC50 – broadly, the concentration at which inhibition is half-maximal – with HL-60 [2] was 12 µM. Besides, the result in the assay on HL-60 [3] was Active. For the same molecule, the Activity with HL-60 [4] was 18%; in the assay on HL-60 [6] it was 20%.
In the case of `CC(=O)O[C@H]1CC[C@@]2(C)[C@@H](CC[C@]3(C)[C@@H]2CC=C2[C@@H]4[C@@H](C)[C@H](C)CC[C@]4(C)CC[C@]23C)[C@@]1(C)C(=O)O`, the inhibition of growth at 50 µM in the assay with HT-29 is 31%; in the assay on COLO 205, 32%; in the assay on HEp-2 it was 42%; with PC-3, 56%; with SW-620 it was 35%; in the assay with DU-145, 87%.
`COc1cccc2c1C(=O)c1c(O)c3c(c(O)c1C2=O)C[C@@](O)(C(=O)CO)C[C@@H]3O[C@H]1C[C@H](N)[C@H](O)[C@H](C)O1` [DOXORUBICIN]: the inhibition of growth at 50 µM came out at 88% in the assay on HT-29; 81% in the assay on COLO 205; 64% with HEp-2; 86% in the assay with PC-3; 72% with SW-620; 90% in the assay with DU-145.
For `COC(=O)[C@@]1(C)C(=O)CC[C@]2(C)[C@H]3C(=O)C=C4[C@@H]5[C@@H](C)[C@H](C)CC[C@]5(C)CC[C@@]4(C)[C@]3(C)CC[C@@H]12`, the inhibition of growth at 50 µM in the assay on HT-29 amounted to 17%; with COLO 205, 30%; with HEp-2 it was 10%; in the assay on PC-3 it was 3%; in the assay with SW-620, 11%; in the assay with DU-145, 23%.
Consider `C[C@H]1[C@H](C)CC[C@]2(C)CC[C@]3(C)C(=CC(=O)[C@@H]4[C@@]5(C)CC[C@@H](O)[C@](C)(C(=O)O)[C@@H]5CC[C@]43C)[C@H]12` [11-KETO BOSWELLIC ACID], for which the inhibition of growth at 50 µM came out at 39% in the assay with HT-29; 52% with COLO 205; 35% in the assay on HEp-2; 100% in the assay with PC-3; 28% with SW-620; 95% in the assay with DU-145.
In the case of `O=c1[nH]cc(F)c(=O)[nH]1` [FLUOROURACIL], the inhibition of growth at 50 µM in the assay with HT-29 worked out at 41%; in the assay with COLO 205, 29%; in the assay with HEp-2 it was 29%; in the assay with PC-3, 16%; in the assay on SW-620, 44%; with DU-145 it was 35%.
Consider `C[C@H]1[C@H](C)CC[C@]2(C)CC[C@]3(C)C(=CC[C@@H]4[C@@]5(C)CC[C@H](OC(=O)CCC(=O)O)[C@](C)(C(=O)O)[C@@H]5CC[C@]43C)[C@H]12`, for which the inhibition of growth at 50 µM in the assay with HT-29 came to 13%; in the assay with COLO 205, 19%; in the assay on HEp-2, 11%; in the assay on PC-3 it was 35%; in the assay on SW-620, 5%; with DU-145 it was 48%.
For `CC[C@@]1(O)C(=O)OCc2c1cc1n(c2=O)Cc2cc3ccccc3nc2-1` [CAMPTOTHECIN], the Activity in the assay with HL-60 [4] worked out at 18%; in the assay with HL-60 [6], 7%.
As to `COC(=O)[C@]1(C)[C@@H]2CC[C@]3(C)[C@H](CC=C4[C@@H]5[C@@H](C)[C@H](C)CC[C@]5(C)CC[C@]43C)[C@@]2(C)CC[C@@H]1O`, the inhibition of growth at 50 µM with HT-29 was found to be 5%; with COLO 205, 22%; in the assay on HEp-2 it was 0%; in the assay on PC-3, 7%; with SW-620, 9%; in the assay on DU-145 it was 3%.
For the molecule `COC(=O)[C@@]1(C)[C@H](O)CC[C@@]2(C)[C@H]1CC[C@]1(C)[C@@H]2CC=C2[C@@H]3[C@@H](C)[C@H](C)CC[C@]3(C)CC[C@]21C`, the inhibition of growth at 50 µM in the assay on HT-29 was 35%; in the assay on COLO 205 it was 43%; in the assay on HEp-2, 26%; with PC-3, 54%; in the assay with SW-620, 46%; in the assay with DU-145, 85%.
Take `C[C@H]1[C@H](C)CC[C@]2(C)CC[C@]3(C)C(=CC[C@@H]4[C@@]5(C)CC[C@@H](O)[C@](C)(C(=O)O)[C@@H]5CC[C@]43C)[C@H]12` [BOSWELLIC ACID]: the inhibition of growth at 50 µM in the assay with HT-29 was found to be 66%; with COLO 205, 85%; in the assay with HEp-2 it was 43%; with PC-3 it was 100%; in the assay with SW-620, 64%; in the assay on DU-145, 92%. Besides, the outcome with HL-60 [1] and in the assay with HL-60 [5] was inactive. For the same molecule, half-maximal inhibition with HL-60 [2] (IC50) required 15 µM. For the same molecule, the Activity with HL-60 [4] was found to be 20%; in the assay with HL-60 [6], 34%.
`CCC(=O)O[C@H]1CC[C@@]2(C)[C@@H](CC[C@]3(C)[C@@H]2C(=O)C=C2[C@@H]4[C@@H](C)[C@H](C)CC[C@]4(C)CC[C@]23C)[C@@]1(C)C(=O)O`: the inhibition of growth at 50 µM was determined as 64% in the assay on HT-29; 83% in the assay with COLO 205; 63% in the assay on HEp-2; 96% in the assay with PC-3; 72% with SW-620; 89% with DU-145.
Regarding `CCC(=O)O[C@@H]1CC[C@@]2(C)[C@@H](CC[C@]3(C)[C@@H]2C(=O)C=C2[C@@H]4[C@@H](C)[C@H](C)CC[C@]4(C)CC[C@]23C)[C@@]1(C)C(=O)O`, the inhibition of growth at 50 µM in the assay on HT-29 was found to be 89%; with COLO 205, 87%; in the assay on HEp-2, 69%; in the assay with PC-3 it was 64%; in the assay on SW-620, 85%; with DU-145 it was 25%. Besides, the result in the assay on HL-60 [1] and with HL-60 [5] was inactive. The molecule also had a concentration for half-maximal inhibition (IC50) in the assay on HL-60 [2] of 16 µM. The outcome with HL-60 [3] was Active. The Activity with HL-60 [4] came to 21%; with HL-60 [6] it was 17%.
Consider `CCCC(=O)O[C@H]1CC[C@@]2(C)[C@@H](CC[C@]3(C)[C@@H]2C(=O)C=C2[C@@H]4[C@@H](C)[C@H](C)CC[C@]4(C)CC[C@]23C)[C@@]1(C)C(=O)O`, for which the inhibition of growth at 50 µM with HT-29 turned out to be 62%; with COLO 205, 91%; in the assay with HEp-2, 66%; in the assay on PC-3 it was 94%; with SW-620, 79%; with DU-145, 92%.
